Most compounds without a hit are left out; they make up all but 3.1% or so of the library.
T cruzi inh – inhibitors of intracellular T. cruzi growth, primary screen, luminescence, NIH3T3 host cells. T. cruzi beta-gal in NIH3T3, 90 h. inhibition, % (test concentration not listed). 1.4% of 300,000 active. AID 1885, 2009;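 active means mean inhibition across valid replicates above about 55%, limit read from the data; inconclusive means mean below that limit but half or more replicates reach it; inactive means mean below it, under half of replicates reach it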;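 further: signal also drops with host cell toxicity which is not excluded here; 0% = plate median of DMSO wells and 100% = zero luminescence signal; higher percent means less beta-gal luminescence so fewer parasites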
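System – NIH/3T3 host cells with β-galactosidase reporter T. cruzi · Doses – single 50 nL compound addition per well in DMSO · Reagent – 5000 T. cruzi trypomastigotes/well · Medium – Low-serum DMEM with 2% FBS · Timing – ≥90 h infection period, 3 h prior cell attachment · Evaluation – parasite load inhibition, % · Technique – GalScreen luminescence, 60 min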
Calb FLC – C. albicans growth inhibition with fluconazole, primary screen, CaCi-2 strain, Alamar Blue fluorescence; growth inhibition, % (concentration not given with the values); C. albicans CaCi-2 + fluconazole, 48 h; AID 1979, 2009; 0.57% of 300,000 active;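 active means growth inhibition above about 58% in most replicates, limit read from the data, passing the limit was not always enough; inconclusive means exactly half the replicates above a set limit; inactive means most replicates below a set limit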;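 further: all wells also contain fluconazole at 8 µg/ml as a sub-toxic cotreatment; 0% = median of DMSO wells and 100% = median of geldanamycin control wells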
PolyA inhibitor – polyadenylation inhibitors in yeast reporter cells, primary screen, luminescence, S. cerevisiae. S. cerevisiae SKY197-pL101 polyadenylation reporter, beta-gal luminescence; efflux-impaired pdr1/pdr3 knockout yeast; score 100 = 6 SD above DMSO. activity score, % at 12 µM. 0.02% of 300,000 active;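 active means lowest replicate activity score at least 50, where 100 means six control SD above control mean; inconclusive means lowest score under 50 but half or more replicates reach 50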;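 further: yeast exposed to compound for 9 h at 30 °C; higher score means more reporter readthrough which indicates perturbed polyadenylation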
Beta apoptosis – inhibitors of cytokine-induced beta cell apoptosis, primary screen, luminescence | protection from apoptosis, % (no concentration beside the values) | INS-1E cytokine-induced death, ATP luminescence, 48 h; percent of positive-control rescue, neutral wells zero | 0.8% of 300,000 active;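 active means Every replicate reaches about 75%, or at least half do and their mean reaches it too, limit read from the data; inconclusive means At least half of replicates reach the limit but their mean does not; inactive means Under half of replicates reach the limit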;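 further: 0% = cytokine-treated negative control wells and 100% = positive control rescue; higher means more ATP so stronger rescue from cytokine killing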
HIF act – HIF pathway transcriptional activators, primary screen, cell-based, U2OS HRE-luciferase, luminescence | activation, % at 7.5 µM (by protocol) | 0.32% of 300,000 active | U2OS HRE-luciferase reporter; normalized: DMSO 0%, desferrioxamine 100%;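 active means mean activation of at least 10% of the iron chelator positive control signal, with at least half of replicates also reaching 10%; inconclusive means mean and replicate majority disagree about reaching 10%; inactive means mean and most replicates under 10%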
CSC inhib – cancer stem cell viability inhibitors, primary screen, luminescence; cancer stem cell-like cells viability; 1.1% of 300,000 active; inhibition, % at 7.5 µM; in the data active means inhibition above about 75%; inconclusive means no clear call, values can overlap the other calls; tested in HMLE shEcad cells
Starred values were filed as active, the others as inactive.

For Cc1cc(C)nc(NC(=O)/C=C/c2cccs2)c1 the results were T cruzi inh -22.6, Calb FLC 3.7, PolyA inhibitor 9.7, Beta apoptosis 6.0, HIF act 1.9 and CSC inhib 86.0*.
For COc1ccc2sc(-c3ccccc3OC)c(-c3ccc(OC)nc3)c2c1 the results were Beta apoptosis 7.1 and CSC inhib 16.6.
O=C(NCC1CCCO1)C(c1ccc(F)cc1)N(Cc1ccc(F)cc1)C(=O)Cn1nnc(-c2cccs2)n1 (stereo unspecified) was read as T cruzi inh 13.6, Calb FLC 103.7*, PolyA inhibitor 4.4, Beta apoptosis 8.4, HIF act -1.1 and CSC inhib -16.7.
`COc1cccc(C2C(C(=O)c3cc4ccccc4o3)=C(O)C(=O)N2c2cc(C)on2)c1OC` (stereo unspecified) gave T cruzi inh -2.7, Calb FLC 77.8*, PolyA inhibitor -5.9, Beta apoptosis 4.0, HIF act 0.0 and CSC inhib -9.1.
Screening CC(=O)c1cccc(NC(=O)c2cccc3ccccc23)c1 returned T cruzi inh -0.8, Calb FLC -5.1, PolyA inhibitor -5.7, Beta apoptosis 2.1, HIF act 0.0 and CSC inhib -1.7.
For COC(=O)CCCC1=CC2=CC(=O)C(C)(OC(=O)c3cccs3)C(=O)C2=CN1Cc1ccc2c(c1)OCO2 (stereo unspecified) the results were T cruzi inh -14.3, Calb FLC 7.3, PolyA inhibitor -19.6, Beta apoptosis -7.9, HIF act 18.7* and CSC inhib -6.3.
COc1ccc(/C=N/Nc2ncnc(Cl)c2N)cc1OC was read as T cruzi inh 4.1, Calb FLC -1.6, PolyA inhibitor -8.0, Beta apoptosis -14.0, HIF act 0.6 and CSC inhib -15.5.
COCc1cc(=O)[nH]c(Nc2nc3ccccc3o2)n1 was read as T cruzi inh 30.9, Calb FLC 19.1, PolyA inhibitor -13.2, Beta apoptosis 52.5, HIF act -29.4 and CSC inhib 30.3.
Screening O=C(NC1CCCCC1)C1CC(=O)N(CCc2ccc(F)cc2)C1 (stereo unspecified) returned T cruzi inh 0.3, Calb FLC -4.5, PolyA inhibitor -8.5, Beta apoptosis -1.1, HIF act -0.1 and CSC inhib 0.4.
For COc1cccc(CC2(CO)CCCN(Cc3ccc(CN4CCCCC4)s3)C2)c1 (stereo unspecified) the results were T cruzi inh 71.2*, Calb FLC inconclusive, PolyA inhibitor 7.7, Beta apoptosis 8.2, HIF act 0.1 and CSC inhib 61.8.
Screening Cc1cc(C)c2c(N)c3cccc(C)c3nc2n1 returned T cruzi inh 57.6*, Calb FLC 8.7, PolyA inhibitor 16.1, Beta apoptosis 98.5* and CSC inhib -4.4.
`COc1ccc(/C=C2/CCc3ccccc3C2=O)cc1CN1CCOCC1` gave T cruzi inh 57.3*, Calb FLC 17.5, PolyA inhibitor -5.7, Beta apoptosis 0.8, HIF act 0.0 and CSC inhib 5.0.
`COc1cc(C=C(c2nc3ccccc3s2)c2nc3ccccc3s2)cc(OC)c1O` gave T cruzi inh -3.8, Calb FLC -3.5, PolyA inhibitor -7.8, Beta apoptosis -1.6, HIF act 0.6 and CSC inhib 3.3.
Screening COc1ccc(C2NC(=S)NC3=C2CCc2cc(OC)ccc23)cc1 (stereo unspecified) returned T cruzi inh 2.9, Calb FLC 23.1, PolyA inhibitor 0.0, Beta apoptosis 6.7, HIF act 0.3 and CSC inhib -14.4.
For O=C1C(N2CCOCC2)=C(n2nnc3ccccc32)C(=O)c2ccccc21 the results were T cruzi inh inconclusive, Calb FLC -19.1, PolyA inhibitor -74.2, Beta apoptosis 120.2*, HIF act -40.7 and CSC inhib 109.8*.
O=[N+]([O-])c1cc(Oc2cccnc2)cc([N+](=O)[O-])c1 was read as T cruzi inh 60.5*, Calb FLC 19.4, PolyA inhibitor -10.6, Beta apoptosis 24.4 and HIF act 0.0.
Screening C=CCSc1nc2sc3c(c2c(=O)n1CC=C)CCc1ccccc1-3 returned T cruzi inh 42.0, Calb FLC 7.5, PolyA inhibitor -5.5, Beta apoptosis -1.6, HIF act 0.5 and CSC inhib 5.4.
Screening O=C(Cn1cnc([N+](=O)[O-])n1)NCCO returned T cruzi inh -3.3, Calb FLC 1.3, PolyA inhibitor inconclusive, Beta apoptosis -2.1, HIF act 0.2 and CSC inhib 7.2.
Screening Cc1n[nH]c(=S)n(NC(=O)CC(=O)Nn2c(=S)[nH]nc(C)c2=O)c1=O returned T cruzi inh 7.7, Calb FLC 93.3*, PolyA inhibitor -58.9, Beta apoptosis 1.6, HIF act -0.2 and CSC inhib -2.5.
`COC(=O)c1ccsc1NC(=O)CN1CCN(Cc2ccc3c(c2)OCO3)CC1` gave T cruzi inh 36.1, Calb FLC -44.4, PolyA inhibitor 5.2, Beta apoptosis 2.8, HIF act 0.1 and CSC inhib -8.8.
`CN1CCN(CCCNC(=O)c2ccc(/C=C3\Sc4ccccc4N(Cc4ccccc4F)C3=O)cc2)CC1` gave T cruzi inh 68.6*, Calb FLC 29.5, PolyA inhibitor 14.3 and HIF act -0.8.
For COc1ccc(NS(=O)(=O)c2cccs2)cc1S(=O)(=O)N1CCOCC1 the results were T cruzi inh -3.2, Calb FLC 2.4, PolyA inhibitor -0.2, Beta apoptosis -1.4, HIF act -0.7 and CSC inhib -13.7.
`CCCOc1cc(NCc2ccccc2)c2ncn(C(C)C)c2c1` gave Beta apoptosis 123.7* and CSC inhib 46.3.
O=C(N/N=C/c1ccc(F)cc1)c1ccccc1 was read as T cruzi inh -4.9, Calb FLC -3.1, PolyA inhibitor 0.4, Beta apoptosis 0.7, HIF act 3.2 and CSC inhib 1.5.
For O=C(N/N=C/c1cc(Br)ccc1O)c1cccc(N2CCCC2=O)c1 the results were T cruzi inh -5.2, Calb FLC 93.8*, PolyA inhibitor 3.7, Beta apoptosis 56.3, HIF act 41.5* and CSC inhib 36.1.
CCOc1ccc(OCCC(=O)OCC(=O)NCc2ccccc2)cc1 was read as T cruzi inh -15.6, Calb FLC 0.9, PolyA inhibitor -1.4, Beta apoptosis 2.1 and HIF act 0.7.
Cc1cc(OCC(O)CNC(C)c2ccccc2)ccc1C(C)C (stereo unspecified) was read as T cruzi inh 45.7, Calb FLC -3.5, PolyA inhibitor 2.9, Beta apoptosis -3.4, HIF act -12.7 and CSC inhib 8.2.
O=C(NC(c1ccccc1)c1cc(Cl)c2cccnc2c1O)c1cccnc1 (stereo unspecified) was read as T cruzi inh 58.1*, Calb FLC 92.2*, PolyA inhibitor -27.8, Beta apoptosis 80.7*, HIF act -0.6 and CSC inhib 102.4*.

Source: PubChem (Broad Institute)
